Calls of active or inactive are those of the source.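 The calls were made as follows, unless noted: active = viability at or under a set limit in both replicates, limit being median viability minus 3 SD (cut at about 48% in these data, passing the limit was not always enough); inconclusive = at or under the limit in just one replicate; inactive = at or above the limit in both replicates.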

As a reminder, the viability is a read-out of living cells in per cent, often relative to untreated cells. Usually inhibition stands for the relative decrease from the control value, in per cent.

Assay [1] in a line: reduced viability of SK-BR-3 breast cancer cells – cell-based, 24 h, human, pilot screen (AID 572;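 active = viability at or below 10% of carrier control in both of two separate runs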;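 also: compound exposure lasted between 18 and 24 h rather than exactly 24 h; 100% = carrier-treated control wells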). Particulars: SK-BR-3 viability, CellTiter-Glo luminescence, at 10 µM, stronger effect = lower value. Background: Cellular ATP, detected with luciferase, serves as a proxy for viable cell number.
The nature of assay [2]: HUVEC growth inhibition – cell-based, human, primary screen (AID 575;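 active = viability at or below 30% in both replicate assays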;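 also: 100% = median of untreated cell wells with 0.1% DMSO on each plate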). Particulars: HUVEC proliferation, CellTiter-Glo luminescence, 72 h; at 10 µM; stronger effect = lower value. Put shortly: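 Test system: primary human umbilical vein endothelial cells; medium: endothelial basal medium with 2% FBS plus growth supplements; dosing: 10 µM compound only; times: 72 h treatment at 37 °C; signal: CTG luminescence; read-out: % viability relative to median vehicle-well signal on each plate; control set: vehicle and MePR control wells; plate: 384-well, collagen-coated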

Assay [3] is described as follows: H69AR cell proliferation blockers – human, duplicate replicates, primary screen (AID 580).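 Also: 100% = mean luminescence of untreated wells and 0% = no signal.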 The note with it: H69AR lung tumor cells viability, ATP luminescence, 72 h; at 10 µM; stronger effect = lower value.
Assay [4] can be described thus: MRP1 drug-resistance reversers in H69AR cells – cell-based, doxorubicin co-treatment, pilot screen (AID 601;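 active = viability loss from added drug above about 55%, and viability with drug at most 40%, in both replicates, limit read from the data, passing the limit was not always enough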). The note with it: CellTiter-Glo, 72 h, at 10 µM; for differential viability (reversal): stronger effect = higher value.
The nature of assay [5]: yeast transport mutant growth inhibition pilot in 384-well plates, post-Golgi transport modulator project (AID 636; in the data active = inhibition above about 31%). The note with it: absorbance 615 nm, about 18 h, stronger effect = higher value.
A short description of assay [6]: growth suppression of yeast trafficking mutant, preliminary HTS, modulators of trafficking downstream of Golgi apparatus project, 1536-format plate, OD 615 nm (AID 637; in the data active = inhibition above about 30%). The note with it: yeast transport mutant growth, absorbance 615 nm, 18 h; stronger effect = higher value.
The mark [7] stands for this setting: H69AR cells + 2 uM doxorubicin, measured here: viability with 2 uM doxorubicin, stronger effect = lower value.
Setting [8] is: H69AR cells, compound alone cytotoxicity.

Consider `COc1ccc(OC)c(NC(=O)C23CCC(C)(C(=O)C2)C3(C)C)c1` (stereo unspecified), for which the viability in assay [1] was 72% (inactive); in assay [2] it was 101% (inactive); in assay [3], 102% (inactive); in assay [4] (setting [7]) it was 103%; in assay [4] (setting [8]), 102%. In addition, in assay [4] (H69AR cells + 2 uM doxorubicin), the differential viability (reversal) is -0.69% (inactive). Further, the inhibition in assay [5] was -6.3% (inactive); in assay [6], -2.73% (inactive).
Turning to `Cc1nc2ccccc2nc1OCC(=O)Nc1cc(C(F)(F)F)ccc1N1CCOCC1`, the viability in assay [1] is 72% (inactive); in assay [2] it was 93% (inactive); in assay [3] it was 96.3% (inactive); in assay [4] (setting [7]), 101%; in assay [4] (setting [8]), 96.3%. The differential viability (reversal) in assay [4] (H69AR cells + 2 uM doxorubicin) is -4.5% (inactive). The inhibition in assay [5] is -6.44% (inactive); in assay [6] it was 3.64% (inactive).
In the case of `O=C(CSc1nnc(NC(=O)C2CCC2)s1)NC1CC1`, the viability in assay [1] is 100% (inactive); in assay [2], 106% (inactive); in assay [3], 106% (inactive); in assay [4] (setting [7]), 93.4%; in assay [4] (setting [8]), 106%. The differential viability (reversal) in assay [4] (H69AR cells + 2 uM doxorubicin) is 12.2% (inactive). Moreover, the inhibition in assay [5] was -6.76% (inactive); in assay [6], 2% (inactive).
Turning to `Cc1cccc(NC(=O)c2ccc3ccccc3n2)n1`, the viability in assay [1] is 91% (inactive); in assay [2], 86.6% (inactive); in assay [3], 76.3% (inactive); in assay [4] (setting [7]) it was 94.3%; in assay [4] (setting [8]), 76.3%. For the same compound, the differential viability (reversal) in assay [4] (H69AR cells + 2 uM doxorubicin) is -18.1% (inactive). Besides, the values for the inhibition in assay [5] and in assay [6] were -0.13% (inactive) and -1.83% (inactive), respectively.
With `Cc1cc(S(=O)(=O)N2CCN(c3ncccn3)CC2)ccc1-n1cnnn1`, the viability in assay [1] is 94% (inactive); in assay [2] it was 120% (inactive); in assay [3], 97.1% (inactive); in assay [4] (setting [7]), 93.7%; in assay [4] (setting [8]), 97.1%. For the same compound, in assay [4] (H69AR cells + 2 uM doxorubicin), the differential viability (reversal) is 3.36% (inactive). Also, the inhibition is -2.8% (inactive) in assay [5] and -0.73% (inactive) in assay [6].
In the case of `O=C(C1CCCCC1)N1CC(=O)N2CCc3ccccc3C2C1` (stereo unspecified), the viability in assay [1] was 104% (inactive); in assay [2] it was 107% (inactive); in assay [3] it was 96.7% (inactive); in assay [4] (setting [7]) it was 100%; in assay [4] (setting [8]), 96.7%. The differential viability (reversal) in assay [4] (H69AR cells + 2 uM doxorubicin) was -3.46% (inactive). Also, the values for the inhibition in assay [5] and in assay [6] were -0.91% (inactive) and -0.83% (inactive), respectively.
In the case of `Cc1cc(NC(=O)Cc2c(F)cccc2Cl)no1`, the viability was 102% (inactive) in assay [1]; 95.5% (inactive) in assay [2]; 96% (inactive) in assay [3]; 89.2% in assay [4] (setting [7]); 96% in assay [4] (setting [8]). Further, in assay [4] (H69AR cells + 2 uM doxorubicin), the differential viability (reversal) is 6.76% (inactive). For the same compound, the inhibition in assay [5] was -7.26% (inactive); in assay [6], 3.64% (inactive).
Turning to `NC(N)=NC(=O)c1nc(Cl)c(N)nc1N`, the viability in assay [1] was 117% (inactive); in assay [2], 86.5% (inactive); in assay [3], 91.2% (inactive); in assay [4] (setting [7]), 95.5%; in assay [4] (setting [8]), 91.2%. Moreover, in assay [4] (H69AR cells + 2 uM doxorubicin), the differential viability (reversal) is -4.34% (inactive). Further, the inhibition in assay [5] is -2.34% (inactive); in assay [6], 1.67% (inactive).
Consider `CC(C)OC(=O)C(C)(C)Oc1ccc(C(=O)c2ccc(Cl)cc2)cc1`, for which the viability in assay [1] is 88% (inactive); in assay [2] it was 90.1% (inactive); in assay [3], 103% (inactive); in assay [4] (setting [7]), 94.5%; in assay [4] (setting [8]), 103%. Moreover, the differential viability (reversal) in assay [4] (H69AR cells + 2 uM doxorubicin) is 8.95% (inactive). Further, the inhibition is 0.78% (inactive) in assay [5] and -7.67% (inactive) in assay [6].
For the compound `Cc1ccc2nc(-c3ccccn3)cc(C(=O)N3CCN(c4ncccn4)CC3)c2c1`, the viability is 100% (inactive) in assay [1]; 102% (inactive) in assay [2]; 77.8% (inactive) in assay [3]; 83.5% in assay [4] (setting [7]); 77.8% in assay [4] (setting [8]). Moreover, in assay [4] (H69AR cells + 2 uM doxorubicin), the differential viability (reversal) is -5.74% (inactive). For the same compound, the figures for the inhibition in assay [5] and in assay [6] were -2.7% (inactive) and 0.91% (inactive), respectively.
As for `O=C(c1ccccc1)c1ccc(N2CCNCC2)cc1`, the viability was 129% (inactive) in assay [1]; 96.4% (inactive) in assay [2]; 84.5% (inactive) in assay [3]; 89.9% in assay [4] (setting [7]); 84.5% in assay [4] (setting [8]). In addition, in assay [4] (H69AR cells + 2 uM doxorubicin), the differential viability (reversal) was -5.36% (inactive). The inhibition is -2.05% (inactive) in assay [5] and 6.91% (inactive) in assay [6].
On to `Cc1cc(-c2ccccc2)nc(SCc2ccc(C(=O)O)o2)n1`, for which the viability in assay [1] was 121% (inactive); in assay [2] it was 103% (inactive); in assay [3], 97.5% (inactive); in assay [4] (setting [7]) it was 91.6%; in assay [4] (setting [8]), 97.5%. In addition, the differential viability (reversal) in assay [4] (H69AR cells + 2 uM doxorubicin) was 5.94% (inactive). The results for the inhibition in assay [5] and in assay [6] were -5.6% (inactive) and 0.73% (inactive), respectively.

The values above are taken from PubChem BioAssay.
